ChEMBL document CHEMBL1146294 (Bioorg Med Chem Lett, 2007)

Key:
HT-29 = assay: Antiproliferative activity against HT29 cells; assay type: functional, cell-based; settings: Homo sapiens
MCF7 = assay: Antiproliferative activity against MCF7 cells; assay type: functional, cell-based; settings: Homo sapiens
[1] = Stability in phosphate buffer; assay type: physicochemical
[2] = system: Arachidonate 12-lipoxygenase, platelet type (Homo sapiens); assay: Inhibition of LOX12 by human platelet assay; parameters: concentration or dose not given beside the values; settings: concentration not given here
[3] = target: Prostaglandin G/H synthase 1 (Homo sapiens) (UniProt P23219); assay: Inhibition of COX1 by human platelet assay; parameters: concentration or dose not given beside the values; settings: concentration not given here
Chain of Prostaglandin G/H synthase 1 (Homo sapiens) (P23219 whole entry): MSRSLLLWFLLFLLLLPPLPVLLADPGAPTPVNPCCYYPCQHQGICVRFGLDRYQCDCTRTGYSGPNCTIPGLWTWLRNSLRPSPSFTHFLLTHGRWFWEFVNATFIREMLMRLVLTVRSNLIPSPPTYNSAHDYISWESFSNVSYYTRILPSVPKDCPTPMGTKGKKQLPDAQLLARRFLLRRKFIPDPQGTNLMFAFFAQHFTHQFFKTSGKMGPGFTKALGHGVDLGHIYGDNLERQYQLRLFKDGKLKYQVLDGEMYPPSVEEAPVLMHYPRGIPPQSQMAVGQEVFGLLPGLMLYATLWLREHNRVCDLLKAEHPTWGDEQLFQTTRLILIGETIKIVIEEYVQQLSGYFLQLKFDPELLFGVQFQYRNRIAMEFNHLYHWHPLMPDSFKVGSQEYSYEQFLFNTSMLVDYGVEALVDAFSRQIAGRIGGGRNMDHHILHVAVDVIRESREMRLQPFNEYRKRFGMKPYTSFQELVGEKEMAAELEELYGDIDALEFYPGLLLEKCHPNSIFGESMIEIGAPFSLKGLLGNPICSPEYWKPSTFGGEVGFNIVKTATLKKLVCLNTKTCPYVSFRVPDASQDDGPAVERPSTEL
How it was run: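 Enzyme activities measured in human platelets incubated for 60 min in buffer solution at 37 °C. 12-LOX activity was read out as formation of 12(S)-HETE. COX-1 activity was read out as formation of its eicosanoid product.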

| SMILES | IC50 (HT-29) | IC50 (MCF7) | Stability [1] | inhibition [2] | inhibition [3] |
| --- | --- | --- | --- | --- | --- |
| O=c1[nH]cc(F)c(=O)[nH]1 [FLUOROURACIL] | 7.3 µM |  |  |  |  |
| CC(=O)OCC(OC(C)=O)C(OC(C)=O)C(Cn1c2nc(=O)n(CCOC(=O)C(C)c3ccc(CC(C)C)cc3)c(=O)c-2nc2cc(C)c(C)cc21)OC(C)=O (stereo not drawn) | 12.7 µM | 14.9 µM | Stable | < 11% | 15% |
| CC(=O)OCC(OC(C)=O)C(OC(C)=O)C(Cn1c2nc(=O)n(CCCCOC(=O)C(C)c3ccc(CC(C)C)cc3)c(=O)c-2nc2cc(C)c(C)cc21)OC(C)=O (stereo not drawn) | 10.5 µM | 9.5 µM | Stable | < 11% | 37% |
| CC(=O)OCC(OC(C)=O)C(OC(C)=O)C(Cn1c2nc(=O)n(CCO)c(=O)c-2nc2cc(C)c(C)cc21)OC(C)=O (stereo not drawn) | > 100 µM | > 100 µM |  |  |  |
| CC(=O)OCC(OC(C)=O)C(OC(C)=O)C(Cn1c2nc(=O)[nH]c(=O)c-2nc2cc(C)c(C)cc21)OC(C)=O (stereo not drawn) | 90.9 µM | 53.4 µM |  |  |  |
| CC(=O)OCC(OC(C)=O)C(OC(C)=O)C(Cn1c2nc(=O)n(CCCOC(=O)C(C)c3ccc(CC(C)C)cc3)c(=O)c-2nc2cc(C)c(C)cc21)OC(C)=O (stereo not drawn) | 9.3 µM | 7.8 µM | Stable | < 11% | 15% |
| CC(=O)OCC(OC(C)=O)C(OC(C)=O)C(Cn1c2nc(=O)n(CCCCCOC(=O)C(C)c3ccc(CC(C)C)cc3)c(=O)c-2nc2cc(C)c(C)cc21)OC(C)=O (stereo not drawn) | 13.1 µM | 9.5 µM | Stable | < 11% | 43% |
| CC(C)Cc1ccc([C@H](C)C(=O)O)cc1 [DEXIBUPROFEN] | > 1000 µM | 795 µM |  |  | 90% |
| CC(=O)OCC(OC(C)=O)C(OC(C)=O)C(Cn1c2nc(=O)n(COC(=O)C(C)c3ccc(CC(C)C)cc3)c(=O)c-2nc2cc(C)c(C)cc21)OC(C)=O (stereo not drawn) | 12.1 µM | 12.3 µM | Stable | < 11% | 15% |
